Experimental data as given in ChEMBL document CHEMBL2346655, “Synthesis and in vitro biological evaluation of 2,6,9-trisubstituted purines targeting multiple cyclin-dependent kinases” (Eur J Med Chem, 2013).
Active and inactive are the calls of the source. The calls are words filed in the database; no cut-off is given here.

Columns and labels:
[1] = system: CCRF-CEM; assay: Cytotoxicity against human CEM cells assessed as reduction in number of viable cells after 72 hrs by fluorescence assay; format: functional, cell-based
How it was run: (§1)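 Three-fold compound dilutions tested in triplicate on cultured cells for 72 h. Viable cells detected by adding Calcein AM and reading fluorescence at 485/538 nm (ex/em).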

[2] = system: HCT-116; assay: Cell cycle arrest in human HCT116 cells assessed as accumulation at G2/M phase at 5 uM after 24 hrs by propidium iodide staining-based flow cytometric analysis (reference value: 19.6%); format: functional
How it was run: (§2)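 Sub-confluent cells treated at several concentrations for 24 h, then pulsed with 10 μM BrdU for 30 min at 37 °C before harvest. Cells were PBS-washed, fixed in 70% ethanol, denatured in 2 M HCl and neutralized. Stained with fluorescein anti-BrdU and propidium iodide; DNA content read by flow cytometry with 488 nm excitation.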

[3] = system: HCT-116; assay: Cell cycle arrest in human HCT116 cells assessed as accumulation at G1 phase at 5 uM after 24 hrs by propidium iodide staining-based flow cytometric analysis (reference value: 48.8%); format: functional; how it was run: as §2
[4] = system: HCT-116; assay: Induction of apoptosis in human HCT116 cells assessed as change in PUMA level up to 5 uM after 24 hrs by immunoblotting analysis; format: functional, cell-based
How it was run: (§3)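 Cells were treated for 24 h, harvested directly into Laemmli sample buffer, and run on SDS-PAGE. Proteins were blotted to nitrocellulose, blocked, probed overnight with primary antibodies, then with peroxidase-linked secondaries. Bands were detected by ECL with a CCD camera. PCNA and tubulin served as loading references.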

[5] = system: HCT-116; assay: Cell cycle arrest in human HCT116 cells assessed as accumulation at G2/M phase at 1 uM after 24 hrs by propidium iodide staining-based flow cytometric analysis (reference value: 19.6%); format: functional; how it was run: as §2
[6] = system: HCT-116; assay: Cell cycle arrest in human HCT116 cells assessed as accumulation at G1 phase at 1 uM after 24 hrs by propidium iodide staining-based flow cytometric analysis (reference value: 48.8%); format: functional; how it was run: as §2
[7] = system: K562; assay: Cell cycle arrest in human K562 cells assessed as accumulation at G2/M phase at 1 uM after 24 hrs by propidium iodide staining-based flow cytometric analysis (reference value: 13.8%); format: functional; how it was run: as §2
[8] = system: MCF7; assay: Cytotoxicity against human MCF7 cells assessed as reduction in number of viable cells after 72 hrs by fluorescence assay; format: functional, cell-based; conditions: MCF7, 72 h; how it was run: as §1
[9] = system: HCT-116; assay: Cytotoxicity against human HCT116 cells assessed as reduction in number of viable cells after 72 hrs by fluorescence assay; format: functional, cell-based; conditions: HCT-116, 72 h; how it was run: as §1
[10] = system: HCT-116; assay: Cell cycle arrest in human HCT116 cells assessed as accumulation at G1 phase at 0.2 uM after 24 hrs by propidium iodide staining-based flow cytometric analysis (reference value: 48.8%); format: functional; how it was run: as §2
[11] = biological target: T1, CDK9/cyclin T1 (Homo sapiens) (UniProt O60563+P50750); assay: Inhibition of CDK9/CyclinT1-mediated phosphorylation of RNA polymerase 2 at Ser2 in human K562 cells up to 25 uM after 24 hrs by immunoblotting analysis; format: cell-based
How it was run: (§4)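 Immunoblot: cells lysed by harvesting in Laemmli sample buffer, proteins run on SDS-PAGE, electroblotted to nitrocellulose, blocked, primary antibodies overnight, peroxidase-conjugated secondaries, ECL detection by CCD camera. Antibodies included anti-phospho RNA polymerase II (S2), anti-RNA polymerase II (ARNA-3), anti-p53 (DO-1), anti-p21waf1 (118), anti-PCNA.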

[12] = system: CCRF-CEM; assay: Ratio of roscovitine IC50 to compound IC50 for human CEM cells; format: functional
How it was run: (§5)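 Cytotoxicity IC50s underlying the ratio: cells treated in triplicate with three-fold compound dilutions for 72 h, then Calcein AM added and live-cell fluorescence read at 485/538 nm (ex/em).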

[13] = system: HCT-116; assay: Cell cycle arrest in human HCT116 cells assessed as accumulation at S phase at 5 uM after 24 hrs by propidium iodide staining-based flow cytometric analysis (reference value: 31.6%); format: functional; how it was run: as §2
[14] = biological target: T1, CDK9/cyclin T1 (Homo sapiens); assay: Inhibition of CDK9/CyclinT1 in human ARN8 cells assessed as increase in p53-dependent transcriptional activity at 2 uM after 24 hrs by beta-galactosidase reporter gene assay; format: cell-based
How it was run: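 Arn-8 human melanoma cells stably carrying p53-responsive pRGCΔfoslacZ reporter; 24 h compound exposure, then permeabilized with 0.3% Triton X-100 for 15 min. 4-Methylumbelliferon-β-D-galactopyranoside added (80 μM final); fluorescence read at 355/460 nm (ex/em) after 1 h as β-galactosidase activity.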

[15] = system: HCT-116; assay: Cell cycle arrest in human HCT116 cells assessed as accumulation at subG1 phase at 0.2 uM after 24 hrs by propidium iodide staining-based flow cytometric analysis (reference value: 1.4%); format: functional; how it was run: as §2
[16] = system: K562; assay: Cell cycle arrest in human K562 cells assessed as accumulation at G1 phase at 5 uM after 24 hrs by propidium iodide staining-based flow cytometric analysis (reference value: 47.3%); format: functional; how it was run: as §2
[17] = system: K562; assay: Cell cycle arrest in human K562 cells assessed as accumulation at G1 phase at 0.2 uM after 24 hrs by propidium iodide staining-based flow cytometric analysis (reference value: 47.3%); format: functional; how it was run: as §2
[18] = biological target: Cyclin-dependent kinase 2/cyclin E1 (Homo sapiens, UniProt P24941); assay: Inhibition of CDK2/Cyclin E (unknown origin) expressed in Sf9 cells using histone H1 as substrate
[19] = biological target: Cyclin-dependent kinase 7/ cyclin H (Homo sapiens) (UniProt P51946+P50613); assay: Inhibition of CDK7/CyclinH/MAT1-mediated phosphorylation of RNA polymerase 2 at Ser5 in human HCT116 cells up to 25 uM after 24 hrs by immunoblotting analysis; format: cell-based; conditions: HCT-116
[20] = biological target: CDK9/cyclin T1 (Homo sapiens, UniProt P50750); assay: Inhibition of CDK9/CyclinT1 (unknown origin) using (YSPTSPS)2KK as substrate; format: protein-complex assay
How it was run: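 Buffer was 60 mM HEPES-NaOH pH 7.5, 3 mM MgCl2, 3 mM MnCl2, vanadate, DTT and PEG. Reactions were stopped with H3PO4 and spotted on P-81 paper, which was then washed. Radioactivity was imaged; IC50 taken from dose–response curves.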

[21] = system: HCT-116; assay: Induction of apoptosis in human HCT116 cells assessed as decrease in MCL1 level after 24 hrs by immunoblotting analysis; format: functional, cell-based; how it was run: as §3
[22] = system: HCT-116; assay: Induction of apoptosis in human HCT116 cells assessed as caspase-3/7 activation up to 25 uM by fluorescence assay; format: functional, cell-based
How it was run: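 After 24 h treatment, cells were lysed on ice for 20 min in pH 7.4 HEPES/KCl/EDTA/EGTA/0.2% CHAPS buffer with protease inhibitors and cleared at 10,000 × g for 30 min at 4 °C. Protein was equalized, then incubated for 1 h with 100 μM Ac-DEVD-AMC in PIPES buffer pH 7.3 containing DTT. Fluorescence was read at 355/460 nm; 100 μM Ac-DEVD-CHO served as the negative control.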

[23] = biological target: T1, CDK9/cyclin T1 (Homo sapiens); assay: Inhibition of CDK9/CyclinT1 in human HCT116 cells assessed as increase in p53 expression at 1 to 5 uM after 24 hrs by immunoblotting analysis; format: cell-based; conditions: HCT-116; how it was run: as §4
[24] = system: G-361; assay: Ratio of roscovitine IC50 to compound IC50 for human G361 cells; format: functional; how it was run: as §5
[25] = system: K562; assay: Cell cycle arrest in human K562 cells assessed as accumulation at G2/M phase at 0.2 uM after 24 hrs by propidium iodide staining-based flow cytometric analysis (reference value: 13.8%); format: functional; how it was run: as §2

Sequence of CDK9/cyclin T1 (O60563 whole entry): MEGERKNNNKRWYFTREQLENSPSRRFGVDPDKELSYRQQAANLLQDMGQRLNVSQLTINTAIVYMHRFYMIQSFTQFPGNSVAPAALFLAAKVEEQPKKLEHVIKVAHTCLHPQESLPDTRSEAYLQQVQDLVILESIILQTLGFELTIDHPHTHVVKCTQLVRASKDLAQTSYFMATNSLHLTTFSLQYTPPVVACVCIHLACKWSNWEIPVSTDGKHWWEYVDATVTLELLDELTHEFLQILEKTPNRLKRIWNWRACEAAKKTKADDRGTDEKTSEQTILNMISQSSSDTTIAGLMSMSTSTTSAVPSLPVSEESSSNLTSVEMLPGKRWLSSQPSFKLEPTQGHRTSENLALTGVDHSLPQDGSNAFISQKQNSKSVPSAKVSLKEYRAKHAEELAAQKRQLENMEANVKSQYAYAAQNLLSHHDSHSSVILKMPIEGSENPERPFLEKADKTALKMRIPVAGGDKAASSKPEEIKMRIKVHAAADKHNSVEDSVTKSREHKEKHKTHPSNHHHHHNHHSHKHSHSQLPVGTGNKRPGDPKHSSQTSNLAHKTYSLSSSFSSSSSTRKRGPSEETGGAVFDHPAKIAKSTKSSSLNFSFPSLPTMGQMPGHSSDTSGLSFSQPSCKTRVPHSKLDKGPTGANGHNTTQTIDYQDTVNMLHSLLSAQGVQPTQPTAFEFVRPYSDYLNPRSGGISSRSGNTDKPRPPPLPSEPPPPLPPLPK
Sequence of CDK9/cyclin T1 (P50750 whole entry): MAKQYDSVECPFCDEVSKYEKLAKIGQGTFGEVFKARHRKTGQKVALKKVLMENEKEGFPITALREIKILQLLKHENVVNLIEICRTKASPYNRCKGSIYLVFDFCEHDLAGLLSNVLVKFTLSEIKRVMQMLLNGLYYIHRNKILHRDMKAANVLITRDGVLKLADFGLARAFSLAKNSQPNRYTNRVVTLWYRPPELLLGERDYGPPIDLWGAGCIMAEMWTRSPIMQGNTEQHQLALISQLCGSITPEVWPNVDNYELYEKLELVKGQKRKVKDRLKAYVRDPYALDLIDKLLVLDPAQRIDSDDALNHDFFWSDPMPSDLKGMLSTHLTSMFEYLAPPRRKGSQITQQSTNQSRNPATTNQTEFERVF

inhibition [11]: Active | inhibition [14]: Active | IC50 [18]: 0.0131 µM | inhibition [19]: Active | IC50 [20]: 0.165 µM | inhibition [23]: Active
Compound: CC[C@@H](Nc1nc(NCc2cc(Cl)ccc2O)c2ncn(C(C)C)c2n1)C(C)O (mixture of isomers)
IC50 [1]: 1.6 µM | Activity [2]: 37.9% | Activity [3]: 29.5% | Activity [4]: inactive | Activity [5]: 31.8% | Activity [6]: 39.4% | Activity [7]: 28.7% | IC50 [8]: 2.6 µM | IC50 [9]: 2 µM | Activity [10]: 45.6% | Ratio IC50 [12]: >9 | Activity [13]: 33.7% | Activity [15]: 1.5% | Activity [16]: 40.7% | Activity [17]: 34.7% | Activity [21]: Dose-dependent effect | Activity [22]: Active | Ratio IC50 [24]: >9 | Activity [25]: 25.8%
